In PMC4627538 (Journal of Diabetes Investigation, 2015):
Bridge positions count the residues as written; N and C are the ends. Ends that are not written are not given here.

Experiments:
[1] = tested on: background proteins (BSA and anti-MGAM antibodies); assay: Phage ELISA, binding of phage clones to background
How it was run: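 Wells coated overnight at 4°C with anti-MGAM antibodies (5 µg/mL) in PBS, blocked 90 min at room temperature with 2% BSA/PBS, with no MGAM added. 5×10^9 pfu of each phage clone in 0.05% PBST incubated 60 min, then washed five times with 0.1% PBST. Bound phage detected with HRP anti-M13 monoclonal antibody and TMB at A450. Triplicates, mean ± SD.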

[2] = tested on: maltase glucoamylase (MGAM); assay: Phage ELISA, binding of phage clones to MGAM; parameters: species or system rat; conditions: displayed on phage, judged from ELISA signals, Figure 1

binding of phage clones to background proteins [1] | Sequence | affinity towards the target (MGAM), comparison between phage clones [2]
lower background binding | CGHHHRDYC (disulfide 1-9 (inferred)) [C2] | higher affinity towards the target than those obtained with specific elution
lower background binding | CTHYGFRGC (disulfide 1-9 (inferred)) [C1] | higher affinity towards the target than those obtained with specific elution
